Assay results published in ChEMBL document CHEMBL1165902, “Synthesis and antiproliferative activity of oxazinocarbazole and N,N-bis(carbazolylmethyl)amine derivatives” (Eur J Med Chem, 2010).

Tests used:
[1] = test system: Caco-2; assay: Antiproliferative activity against human Caco-2 cells at 100 uM after 72 hrs by WST1 assay; assay type: functional
Outline: (§1)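 Cells were exposed to compound for 72 h at 37 °C in RPMI 1640 with 10% FCS. Densities (cells/mL) were CEM 0.2×10^6, Jurkat 0.6×10^6, Raji 0.4×10^6, MCF-7 and Caco-2 0.2×10^6. WST-1 was then added for 4 h and absorbance read at 492 nm. Living cells are given as % of untreated-control OD (100 = no activity), with 0.1% DMSO vehicle controls and etoposide as positive control.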

[2] = test system: MCF7; assay: Antiproliferative activity against human MCF7 cells at 100 uM after 72 hrs by WST1 assay; assay type: functional; outline: as §1
[3] = test system: Jurkat; assay: Antiproliferative activity against human Jurkat cells at 100 uM after 72 hrs by WST1 assay; assay type: functional; outline: as §1
[4] = test system: CCRF-CEM; assay: Antiproliferative activity against human CEM cells after at 100 uM 72 hrs by WST1 assay; assay type: functional; outline: as §1
[5] = test system: Raji; assay: Antiproliferative activity against human Raji cells at 100 uM after 72 hrs by WST1 assay; assay type: functional; outline: as §1
[6] = test system: CCRF-CEM; assay: Antiproliferative activity against human CEM cells after 72 hrs by WST1 assay; assay type: functional, cell-based
Outline: (§2)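 Seeding densities (cells/mL) were CEM 0.2×10^6, Jurkat 0.6×10^6, Raji 0.4×10^6, MCF-7 0.2×10^6 and Caco-2 0.2×10^6, in RPMI 1640 with 10% FCS, non-essential amino acids, pyruvate, glutamine and gentamicin. Cells were exposed to 12.5–100 µM (DMSO stocks, 0.1% DMSO controls) for 72 h at 37 °C. WST-1 was added for 4 h and read at 492 nm. IC50 is for 50% growth inhibition.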

[7] = test system: Raji; assay: Antiproliferative activity against human Raji cells after 72 hrs by WST1 assay; assay type: functional, cell-based; outline: as §2
[8] = test system: Jurkat; assay: Antiproliferative activity against human Jurkat cells after 72 hrs by WST1 assay; assay type: functional, cell-based; outline: as §2
[9] = test system: MCF7; assay: Antiproliferative activity against human MCF7 cells after 72 hrs by WST1 assay; assay type: functional, cell-based; settings: MCF7, 72 h; outline: as §2
[10] = test system: Caco-2; assay: Antiproliferative activity against human Caco-2 cells after 72 hrs by WST1 assay; assay type: functional, cell-based; settings: Caco-2, 72 h; outline: as §2

| SMILES | Activity [1] | Activity [2] | Activity [3] | Activity [4] | Activity [5] | IC50 [6] | IC50 [7] | IC50 [8] | IC50 [9] | IC50 [10] |
| --- | --- | --- | --- | --- | --- | --- | --- | --- | --- | --- |
| C=CCn1c2ccccc2c2c3c(ccc21)CN(c1ccccc1)CO3 | 54.5% | 83% | 13.5% | 17% | 49.5% | – | – | – | – | – |
| CC(C)=CCn1c2ccccc2c2c3c(ccc21)CN(Cc1ccccc1)CO3 | 53% | 27.5% | 7.5% | 5.5% | 7% | 37.6 µM | 39.3 µM | 55.5 µM | 75 µM | 75 µM |
| CCn1c2ccccc2c2c3c(ccc21)CN(Cc1ccccn1)CO3 | 16% | 52% | 82% | 23% | 100% | – | – | – | – | – |
| CC(c1ccccc1)N1COc2ccc3c4ccccc4n(C)c3c2C1 (centres undefined) | 5% | 0% | 0.5% | 0.5% | 19.5% | – | – | – | – | – |
| Cn1c2ccccc2c2c(O)c(CN(Cc3ccccn3)Cc3ccc4c(c3O)c3ccccc3n4C)ccc21 | 54% | 98.5% | 72% | 87.5% | 100% | – | – | – | – | – |
| CC(C)=CCn1c2ccccc2c2c(O)c(CN(Cc3ccccn3)Cc3ccc4c(c3O)c3ccccc3n4CC=C(C)C)ccc21 | 100% | 100% | 100% | 100% | 100% | – | – | – | – | – |
| CCn1c2ccccc2c2c(O)c(CN(Cc3ccccn3)Cc3ccc4c(c3O)c3ccccc3n4CC)ccc21 | 35.5% | 89% | 97.5% | 53% | 100% | – | – | – | – | – |
| Cc1ccc(CN2COc3cc4c(cc3C2)c2ccccc2n4C)cc1 | 6.5% | 27.5% | 2.5% | 1% | 27% | 68.8 µM | 72.8 µM | 71.1 µM | 75 µM | 57.4 µM |
| Cn1c2ccccc2c2c3c(ccc21)CN(Cc1ccccc1)CO3 | 100% | 87% | 87% | 10% | 80% | – | – | – | – | – |
| C=CCN1COc2cc3c(cc2C1)c1ccccc1n3C | 2.5% | 1.5% | 1.5% | 1.5% | 10.5% | 50.1 µM | 56.2 µM | 50 µM | 62.6 µM | 32.1 µM |
| Cn1c2ccccc2c2c3c(ccc21)CN(c1ccccc1)CO3 | 100% | 100% | 74.5% | 25% | 77% | – | – | – | – | – |
| C=CCN1COc2ccc3c4ccccc4n(C)c3c2C1 | 5% | 62% | 2% | 1.5% | 60.5% | – | – | – | – | – |
| Cn1c2ccccc2c2cc(CN(Cc3ccccn3)Cc3cc4c5ccccc5n(C)c4cc3O)c(O)cc21 | 10.5% | 24.5% | 8.5% | 9% | 70% | – | – | – | – | – |
| C=CCn1c2ccccc2c2c3c(ccc21)CN(Cc1ccccn1)CO3 | 55.5% | 47.5% | 12.5% | 14.5% | 31.5% | – | – | – | – | – |
| Cn1c2ccccc2c2ccc3c(c21)CN(Cc1ccccc1)CO3 | 6% | 60.5% | 5.5% | 1.5% | 31.5% | 70.8 µM | 75 µM | 74.2 µM | 72.1 µM | 62.5 µM |
| Cn1c2ccccc2c2ccc3c(c21)CN(Cc1ccccn1)CO3 | 7% | 1.5% | 2% | 1% | 23% | 74.3 µM | – | 75 µM | – | 68.8 µM |
| C=CCn1c2ccccc2c2c3c(ccc21)CN(Cc1ccc(C)cc1)CO3 | 54.5% | 66% | 3.5% | 9% | 9.5% | – | – | – | – | – |
| CCn1c2ccccc2c2c3c(ccc21)CN(C(C)c1ccccc1)CO3 (centres undefined) | 59% | 86.5% | – | 21% | – | – | – | – | – | – |

| SMILES | Activity [1] | Activity [2] | Activity [3] | Activity [4] | Activity [5] | IC50 [6] | IC50 [7] | IC50 [8] | IC50 [9] | IC50 [10] |
| --- | --- | --- | --- | --- | --- | --- | --- | --- | --- | --- |
| Cn1c2ccccc2c2cc3c(cc21)OCN(Cc1ccccn1)C3 | 7.5% | 5% | 3.5% | 1.5% | 38% | 16.5 µM | 12.1 µM | 11.5 µM | 56.4 µM | 43.7 µM |
| Cc1ccc(CN2COc3ccc4c5ccccc5n(C)c4c3C2)cc1 | 3% | 1.5% | 1.5% | 1% | 12% | – | – | – | – | – |
| C=CCN1COc2c(ccc3c2c2ccccc2n3CC=C(C)C)C1 | 30% | 2% | 2% | 4% | 3.5% | 11.8 µM | 11.9 µM | 11.8 µM | 37 µM | 43.8 µM |
| C=CCN1COc2c(ccc3c2c2ccccc2n3CC=C)C1 | 12% | 43% | 2.5% | 2% | 19.5% | – | – | – | – | – |
| Cn1c2ccccc2c2cc3c(cc21)OCN(Cc1ccccc1)C3 | 1.5% | 3% | 1% | 0.5% | 11% | – | – | – | – | – |
| CC(c1ccccc1)N1COc2c(ccc3c2c2ccccc2n3C)C1 (centres undefined) | 100% | 100% | 80.5% | 40% | 84% | – | – | – | – | – |
| C=CCN1COc2c(ccc3c2c2ccccc2n3CC)C1 | 34% | 10% | 6.5% | 4% | 4.5% | 44 µM | 43.6 µM | 75 µM | – | 25.2 µM |
| CCn1c2ccccc2c2c3c(ccc21)CN(Cc1ccccc1)CO3 | 46% | 64% | – | 31.5% | – | – | – | – | – | – |
| Cc1ccc(CN2COc3c(ccc4c3c3ccccc3n4C)C2)cc1 | – | 42.5% | – | 55.5% | – | – | – | – | – | – |
| CC(C)=CCn1c2ccccc2c2c3c(ccc21)CN(c1ccccc1)CO3 | 60% | 49% | 7.5% | 10.5% | 17% | – | – | – | – | – |
| CCn1c2ccccc2c2c3c(ccc21)CN(c1ccccc1)CO3 | 100% | 100% | 55% | 58.5% | 84% | – | – | – | – | – |
| C=CCN1COc2c(ccc3c2c2ccccc2n3C)C1 | 5% | 35% | 8.5% | 4.5% | 9.5% | 35.7 µM | 43.6 µM | 69 µM | – | 32.1 µM |
| C=CCn1c2ccccc2c2c3c(ccc21)CN(Cc1ccccc1)CO3 | 56.5% | 55.5% | 67% | 5.5% | 100% | – | – | – | – | – |
| CC(c1ccccc1)N1COc2cc3c(cc2C1)c1ccccc1n3C (centres undefined) | 2% | 0% | 1% | 0.5% | 18.5% | 25.2 µM | 57.9 µM | 37.3 µM | 62.5 µM | 37.7 µM |
| CCn1c2ccccc2c2c3c(ccc21)CN(Cc1ccc(C)cc1)CO3 | 93% | 85.5% | 49.5% | 15% | 31.5% | – | – | – | – | – |
| CC(C)=CCn1c2ccccc2c2c3c(ccc21)CN(Cc1ccc(C)cc1)CO3 | 48.5% | 41.5% | 13.5% | 11.5% | 11% | – | – | – | – | – |
| C=CCn1c2ccccc2c2c(O)c(CN(Cc3ccccn3)Cc3ccc4c(c3O)c3ccccc3n4CC=C)ccc21 | 94% | 94.5% | 92% | 78.5% | 95.5% | – | – | – | – | – |
| Cn1c2ccccc2c2cc3c(cc21)OCN(Cc1nc2ccccc2s1)C3 | 51% | 79% | 17% | 34% | 78% | – | – | – | – | – |
